CDK5 p35 inh – inhibitors of human CDK5/p35 kinase, primary screen, biochemical, single concentration. inhibition, % at 10 µM. AID 488839, 2010. Recombinant CDK5/p35, ADP-Glo luminescence, 60 min. 330,000 tested, 0.01% active;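 active = highest replicate inhibition of at least 50% and at least 75% of replicates reaching 50%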;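 also: plate controls were DMSO neutral control for no effect and GW8510 at 10 µM for full effect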
PKA-R1A activ – activators of PKA-R1A holoenzyme, primary screen, biochemical, fluorescence polarization, Cy5-IP20, bovine R1A, mouse PKAc; cAMP-dependent protein kinase type I-alpha regulatory subunit (Bos taurus) + …; PKA-R1A dissociation; scaled: DMSO 0%, 113 µM cGMP 100%; activation, % at 11.4 µM; 340,000 tested, 0.083% active; AID 504707, 2011;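 active = percent activation above the mean of all tested compounds plus 3 SD, cut at about 19% in these data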;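 also: higher means more PKAc released from R1A so a rise in polarization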
SR-BI DiI-HDL act – activators of SR-BI mediated DiI-HDL uptake, primary screen, ldlA[mSR-BI] CHO cells, DiI fluorescence | AID 504775, 2011 | 320,000 tested, 0.096% active | activation, % at 12.5 µM | 3 h; 100 = double the neutral-control signal;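 active = mean replicate activation of at least 60% and every replicate at or above 60%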;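 also: 0% = median plate neutral-control signal and 100% = twice that signal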
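Test system: SR-BI-overexpressing, LDLR-lacking CHO cells; Medium: Ham's F12 with 0.5% BSA, HEPES 25 mM, pH 7.4; Schedule: 3 h, 37 °C; Technique: bottom-read fluorescence, 550/595 nm.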
PKA-R2B activ – activators of PKA-R2B holoenzyme, primary screen, biochemical, fluorescence polarization, Cy5-IP20, human; cAMP-dependent protein kinase catalytic subunit beta (Homo sapiens) + cAMP-dependent …; 340,000 tested, 0.079% active; PKA-R2B holoenzyme dissociation; R2B truncated from residue 108, S112A mutant; 0% DMSO only, 100% 113 µM cGMP; AID 504700, 2011; activation, % at 11.4 µM;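 active = activation above a cutoff set at the mean over all compounds plus 3 SD, cut at about 18% in these data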;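 also: higher means more holoenzyme dissociation and a rise in polarization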
SR-BI DiI inh – inhibitors of SR-BI mediated HDL lipid uptake, primary screen, ldlA[mSR-BI] cells, fluorescence, single point; ldlA[mSR-BI] CHO cells, DiI-HDL uptake fluorescence, 3 h; inhibition, % at 12.5 µM; 320,000 tested, 0.96% active; AID 488896, 2010;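 active = mean replicate inhibition of at least 70% and a set share of replicates each scoring 70 or more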;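 also: 0% = median of neutral control wells and 100% = median of positive control wells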
dFosB act – activators of delta FosB homodimer, primary screen, biochemical, fluorescence polarization, TAMRA-CDK5 oligo, single point; 340,000 tested, 0.99% active; purified delta FosB; percent of positive-control signal above neutral wells; activation, % at 25 µM;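 active = mean activation above about 17%, with every replicate also reaching it, limit read from the data, passing the limit was not always enough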
R1A FP artifact – FP signal interference without PKA proteins, confirmation, artefact control for PKA-R1A activator project, biochemical, fluorescence polarization, triplicate | shares compounds with PKA-R1A activ | Cy5-IP20 peptide alone, fluorescence polarization artifact counterscreen | activation, % at 11.4 µM | 280 tested, 7% active | AID 504799, 2011;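 active = mean activation over triplicate runs exceeds the adjusted cutoff derived for the parent primary screen, cut at about 19% in these data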;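 also: no PKA protein present so any polarization rise reflects compound interference; 0% = tracer peptide mix alone and 100% = mix with added PKA catalytic subunit; higher means stronger polarization artifact and likely false positive in parent screen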
PKA-R1A act conf – activators of PKA-R1A holoenzyme, confirmation, biochemical, fluorescence polarization, Cy5-IP20, triplicate | shares compounds with PKA-R1A activ | PKA-R1A holoenzyme dissociation | activation, % at 11.4 µM | 280 tested, 9% active;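 active = mean activation over replicate wells exceeds the adjusted hit threshold taken from the earlier primary screen, cut at about 20% in these data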;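 also: 0% = holoenzyme mix with DMSO only and 100% = cGMP-activated control wells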
Target sequence (P00514 whole entry, looked up): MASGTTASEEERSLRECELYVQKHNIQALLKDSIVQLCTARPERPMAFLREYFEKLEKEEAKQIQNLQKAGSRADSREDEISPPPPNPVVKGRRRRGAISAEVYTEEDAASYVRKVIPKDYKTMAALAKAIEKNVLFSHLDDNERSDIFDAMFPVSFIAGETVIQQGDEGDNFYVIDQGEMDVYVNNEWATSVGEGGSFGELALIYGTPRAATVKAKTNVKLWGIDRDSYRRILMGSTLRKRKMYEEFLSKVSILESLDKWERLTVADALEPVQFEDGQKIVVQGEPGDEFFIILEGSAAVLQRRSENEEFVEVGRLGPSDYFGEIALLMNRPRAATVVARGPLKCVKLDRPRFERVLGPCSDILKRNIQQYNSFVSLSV
* = called active by the depositor. Only some compounds are listed: those with a hit (about 2.1% of all), similar ones and a draw of the others.

For COc1ccc(OC)c(Nc2nc(-c3sc(C)nc3C)cs2)c1 the results were CDK5 p35 inh 0, PKA-R1A activ -6, SR-BI DiI-HDL act -64, PKA-R2B activ 6, SR-BI DiI inh 64 and dFosB act -13.
Screening Cc1ccc(/C(O)=C2\C(=O)C(=O)N(CCCN3CCOCC3)C2c2ccccc2F)cc1 (configuration not stated) returned PKA-R1A activ -5 and PKA-R2B activ -8.
For CSCC[C@H](NC(=O)c1nn(C)c(=O)c2ccccc12)c1nc2ccccc2[nH]1 the results were CDK5 p35 inh -1, PKA-R1A activ 20*, SR-BI DiI-HDL act -7, PKA-R2B activ -5, SR-BI DiI inh 7, dFosB act -10, R1A FP artifact -1 and PKA-R1A act conf 0.
O=c1cc(C(F)(F)F)nc(SC/C=C/c2ccccc2)[nH]1 was read as CDK5 p35 inh -1, PKA-R1A activ 5, SR-BI DiI-HDL act 7, PKA-R2B activ -5, SR-BI DiI inh -7 and dFosB act -3.
CC1CCC2(CC1)NC(=S)N(c1ccccc1)N2 (configuration not stated) was read as CDK5 p35 inh -3, PKA-R1A activ 19*, SR-BI DiI-HDL act 3, PKA-R2B activ -6, SR-BI DiI inh -3, dFosB act -3, R1A FP artifact -1 and PKA-R1A act conf -2.
For CCN1C(=O)c2cccc3c(S(=O)(=O)N(C(C)=O)c4ccc(OC(C)=O)cc4)ccc1c23 the results were CDK5 p35 inh 0, PKA-R1A activ 0, SR-BI DiI-HDL act -8, PKA-R2B activ -5, SR-BI DiI inh 8 and dFosB act 1.
CCCCS(=O)(=O)N1CCCC(C(=O)Nc2ccc3c(c2)CCC3)C1 (configuration not stated) was read as CDK5 p35 inh 0, PKA-R1A activ 19*, SR-BI DiI-HDL act -20, PKA-R2B activ 1, SR-BI DiI inh 20, dFosB act -3, R1A FP artifact 0 and PKA-R1A act conf 1.
For Cc1csc(NC(=O)CSc2ncc(-c3ccccc3)[nH]2)n1 the results were CDK5 p35 inh -3, PKA-R1A activ -4, SR-BI DiI-HDL act 10, PKA-R2B activ 6, SR-BI DiI inh -10 and dFosB act -6.
`Cc1csc(Nc2nc(N)c(C(=O)Nc3ccccc3)o2)n1` gave CDK5 p35 inh 1, PKA-R1A activ -8, PKA-R2B activ -17 and dFosB act -11.
`COc1ccc(N(CC(=O)NCCSc2ccccn2)S(=O)(=O)c2ccccc2)cc1OC` gave CDK5 p35 inh 0, PKA-R1A activ 21*, SR-BI DiI-HDL act -12, PKA-R2B activ 5, SR-BI DiI inh 12, dFosB act -9, R1A FP artifact 1 and PKA-R1A act conf 1.
For Cc1ccc(C(C(=O)NC2CCCC2)N(C(=O)c2csnn2)c2ccccc2)o1 (configuration not stated) the results were CDK5 p35 inh -1, PKA-R1A activ 20*, SR-BI DiI-HDL act -3, PKA-R2B activ -7, SR-BI DiI inh 3, dFosB act -2, R1A FP artifact 5 and PKA-R1A act conf 5.
Screening CCCCn1c(N)c(-c2nc3ccccc3s2)c2c([N+](=O)[O-])nn(CC)c(=O)c21 returned CDK5 p35 inh 3, PKA-R1A activ 2, SR-BI DiI-HDL act -67, PKA-R2B activ 2, SR-BI DiI inh 67 and dFosB act 0.

Screening results: PubChem BioAssay, several laboratories
